# From PubChem BioAssay
# Only some compounds are listed: those with a hit (about 4.4% of all), similar ones and a draw of the others.
# T cruzi inh = blocks replication of Trypanosoma cruzi. T. cruzi beta-gal in NIH3T3, luminescence, 90 h. inhibition, % (test concentration not listed). actives 1.4% (n = 300,000). AID 1885;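 active means mean inhibition across valid replicates above about 55%, limit read from the data; inconclusive means mean below that limit but half or more replicates reach it; inactive means mean below it, under half of replicates reach it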;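 further: signal also drops with host cell toxicity which is not excluded here; 0% = plate median of DMSO wells and 100% = zero luminescence signal; higher percent means less beta-gal luminescence so fewer parasites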
#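 Material: NIH/3T3 host cells with β-galactosidase reporter T. cruzi; Input: 5,000 host fibroblasts per well; Medium: DMEM, 2% fetal bovine serum; Compound: 50 nL DMSO compound solution per well; Schedule: 3 h host attachment, then at least 90 h co-culture; Detection: luminescent β-galactosidase signal after 60 min lysis.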
# HIF act = HIF pathway transcriptional activation. U2OS HRE-luciferase reporter, luminescence; normalized: DMSO 0%, desferrioxamine 100%. activation, % at 7.5 µM (by protocol). actives 0.32% (n = 300,000). AID 1910;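 active means mean activation of at least 10% of the iron chelator positive control signal, with at least half of replicates also reaching 10%; inconclusive means mean and replicate majority disagree about reaching 10%; inactive means mean and most replicates under 10%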
# Calb FLC = C. albicans growth modulation with fluconazole. C. albicans CaCi-2 + fluconazole, Alamar Blue growth, 48 h. growth inhibition, % (no concentration beside the values). actives 0.57% (n = 300,000). AID 1979;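 active means growth inhibition above about 58% in most replicates, limit read from the data, passing the limit was not always enough; inconclusive means exactly half the replicates above a set limit; inactive means most replicates below a set limit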;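 further: all wells also contain fluconazole at 8 µg/ml as a sub-toxic cotreatment; 0% = median of DMSO wells and 100% = median of geldanamycin control wells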
# HSF1 inh = HSF1 inhibition; NIH3T3-HGL HSE-luciferase, MG132-induced, luminescence 8 h; stronger effect = lower value; activity change, negative = inhibition, % at 7.5 µM (by protocol); actives 0.77% (n = 300,000);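 active means more than half of replicate wells show activity change below -50%, luminescence cut by over half; inconclusive means some wells, but at most half, below -50%; inactive means no replicate well below -50%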;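 further: luciferase reports HSF-1 transcriptional activity via heat shock element; 0% = median of DMSO wells and -100% = zero luminescence signal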
# HSF1 activator = increases HSF-1 driven luciferase reporter signal; NIH3T3-HGL HSF-1 luciferase reporter, MG132, 8 h; 100% = twice DMSO control signal; activation, % at 9 µM; actives 1.7% (n = 300,000); AID 504408;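 active means mean replicate activation of at least 50% with a set share of replicates each reaching 50%; inconclusive means only one of those two conditions met; inactive means mean below 50% and too few replicates reaching it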;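 further: 0% = median of the neutral control wells and 100% = twice that signal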
# * marks the source's active call; other numbers are inactive results; u = inconclusive; x = no result shown.
SMILES,T cruzi inh,HIF act,Calb FLC,HSF1 inh,HSF1 activator
Cc1oc(-c2ccccc2F)nc1CN1CCC(C(=O)NC2CCCCCCC2)CC1,10,0,-28,34,57*
Cc1cc(F)c(F)c(C(=O)N2CCOCC2)c1Cl,-8,-34,-1,16,62*
CC(Oc1ccc([N+](=O)[O-])cc1)C(=O)NCCCN1CCOCC1 (stereo not drawn),-7,0,3,3,-5
O=C(CC1NCCNC1=O)Nc1ccc(Cl)c(Cl)c1 (stereo not drawn),-7,-34,-2,-2,14
Cc1ccc(NC(=O)c2sc(Cl)nc2-c2ccccc2)cc1C,16,0,13,26,61*
O=C(Cn1nc2ccccc2n1)N/N=C/c1cc([N+](=O)[O-])ccc1O,-12,4,u,-53*,-63
O=C(NNC(=S)Nc1ccc(Cl)c(Cl)c1)c1ccccn1,62*,60*,102*,9,3
CCOc1ccc(N=Nc2ccc(O)c3ncccc23)cc1,65*,3,83*,54,89*
COc1ccc(-c2cc(C(F)(F)F)nc(S(=O)(=O)CCCC(=O)Nc3cccc(O)c3)n2)cc1OC,-41,4,25,186,260*
Cc1cc(Cl)n2nc(C)c(-c3ccc(Cl)cc3)c2n1,x,x,113*,x,x
CCOC(=O)c1c(-c2ccccc2)n(C)c2ccc(O)cc12,-5,0,7,-57*,-55
CCCn1c(N)c(C(=O)CSc2nc3ccccc3c(=O)n2Cc2ccccc2)c(=O)[nH]c1=O,-1,-1,3,-84*,-89
CCCCCCn1c2c(c(=N)c3c1CCC3)CCC2,84*,0,-4,-10,-10
COc1cc(Cl)c(C)cc1NC(=O)CSc1ccccc1,5,0,40,-2,20
COc1ccc(-c2cc3c(=O)n(CC(=O)NCCCN4CCC(N5CCCCC5)CC4)nc(C)n3n2)cc1,56*,0,-2,5,16
Cc1ccccc1CN(C)CC(=O)Nc1c(C)cccc1C(C)C,5,0,-6,2,-1
CCN1C(=O)/C(=C\c2ccc(-c3cccc(C(=O)OC)c3)o2)SC1=Nc1ccc(C(=O)O)cc1,10,-2,10,1,-1
O=C(CN1CCCC1)Nc1ccc(-c2nc3cc(NC(=O)CN4CCCC4)ccc3o2)cc1,51,13*,u,13,34
COC(=O)CSc1nc2ccc(C)cc2cc1C#N,12,-1,39,29,80*
COc1cccc(-c2cc(C(F)(F)F)n3ncc(C(=O)N4CCc5ccccc5C4)c3n2)c1,14,0,0,11,9
Brc1ccc(-c2nnc(-c3ccccc3)c(N3CCSCC3)n2)cc1,26,3,-8,78,126*
CS(=O)(=O)c1ccc(C(=O)OCc2nnc(-c3ccccc3)o2)cc1[N+](=O)[O-],76*,4,-16,178,225*
Cc1c(NC(=O)c2ccc(-c3ccc([N+](=O)[O-])cc3Cl)o2)c(=O)n(-c2ccccc2)n1C,56*,0,13,5,-12
C/C(=N\NC(=O)c1cc(-c2cccnc2)nc2ccccc12)c1ccccc1O,63*,18*,-15,-4,-4
COc1cc(CC(=O)N(c2ccccc2)c2nc(C)cs2)cc(OC)c1OC,-2,0,-9,23,62*
SMILES,T cruzi inh,HIF act,Calb FLC,HSF1 inh,HSF1 activator
O=C(CNCc1ccccc1)Nc1ccc(Cl)cc1,-10,3,1,-3,12
CCc1nnc(SCC(=O)Nc2ccc(N3CCOCC3)cc2)o1,1,0,-2,-11,-1
O=C(Nc1nnc(SCc2ccc(F)cc2)s1)c1ccccn1,42,7,103*,164,223*
Cc1ccc(NN2C(=O)C=C(c3ccccc3)C2=O)cc1,12,0,-46,148,207*
O=C1c2ccccc2C(=O)N1CCc1csc(-c2cccc(Cl)c2)n1,-11,0,9,-33,-51
CCOc1ccc(-n2cc(C(=O)Nc3cccc(C)n3)c3cc(OC)c(OC)cc3c2=O)cc1,2,-47,32,9,18
Cc1ccc(NC(=S)Nc2ccccn2)c(C)c1,3,2,2,22,60*
CCN(CCCNC(=O)CCCN1C(=O)COc2ccc(C)cc21)c1cccc(C)c1,20,0,14,68,101*
COc1ccc2oc3cc(C)[n+]([O-])c(-c4ccc(Br)cc4)c3c2c1,16,0,0,-5,6
CCc1cc2c(=O)c(-c3ccc4c(c3)OCCO4)coc2cc1OS(C)(=O)=O,39,5,-4,28,56*
Cc1cc(SCC(=O)Nc2cccnc2Cl)nc2ccccc12,-13,0,u,11,30
CCOC(=O)NN1C(=O)c2ccccc2NC1c1ccc(OC)cc1OC (stereo not drawn),0,0,-10,-3,-5
Cc1sc(NC(=O)c2ccco2)nc1-c1ccccc1,-8,2,25,39,90*
CCC(=O)N1CCc2cc(S(=O)(=O)NCCc3ccc(S(N)(=O)=O)cc3)ccc21,7,0,-5,0,-12
COC1=CC(=O)C(O)=C(CCCCCCC/C=C/CCCCCCCC2=C(O)C(=O)C=C(OC)C2=O)C1=O,-3,0,81*,0,-4
COc1ccccc1NC(=O)CSc1nncn1N,-5,0,2,-1,3
Cc1onc(-c2ccccc2)c1NC(=O)Nc1ccc(OC(F)F)cc1,12,0,-7,6,15
COC(=O)C1CCN(c2ccc(Cl)nn2)CC1,-1,0,-9,-8,2
O=C(COC(=O)CCc1ccc(S(=O)(=O)N2CCOCC2)cc1)NC(=O)NC1CCCCC1,-3,0,0,-6,-2
CCOc1ccccc1NC(=O)c1cc(-c2ccncc2)nc2c(Cl)cccc12,57*,-1,-3,5,5
COc1ccccc1C(=O)OCc1ccc2sc(C)nc2c1,-6,3,4,8,29
CCc1ccc(C2c3[nH]c4ccccc4c3CCN2C(=O)c2ccc(=O)n(C)n2)cc1 (stereo not drawn),20,0,88*,x,x
Cc1ccc(-c2c[n+](CC(=O)N3c4ccccc4Sc4ccccc43)c3n2CCC3)cc1,42,0,109*,-10,0
CC1(C)Cc2c(sc3nc(C4CC4)n(N)c(=O)c23)CO1,8,0,-4,-60*,-71
Cc1ccc(Cl)cc1NC(=O)C[n+]1ccc(Cc2ccc([N+](=O)[O-])cc2)cc1,-10,-1,-60,27,65*
CCS(=O)(=O)N1CCCC(C(=O)NCCc2ccc(OC)c(OC)c2)C1 (stereo not drawn),-13,0,10,-5,-3
CCOC(=O)C1=C(C)NC2=C(C(=O)CCC2)C1c1cccs1 (stereo not drawn),-2,0,-5,7,-16
NC(=S)Nc1cccc2[nH]ccc12,64*,0,-14,0,7
Cc1cnc(NC(=O)C2CCC(C(C)(C)C)CC2)s1 (stereo not drawn),-2,2,2,-4,31
